Results as given in ChEMBL document CHEMBL1154803, “Tetranortriterpenoids from Chisocheton paniculatus” (J Nat Prod, 2009).

Legend:
HeLa = experiment: Cytotoxicity against human HeLa cells by MTT assay; assay type: functional, cell-based
Summary of the method: (§1)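 MTT assay per a literature method. HeLa (cervical) and SMMC7721 (hepatoma) cells came from the Cell Bank of the Shanghai Institute of Cell Biology. Fluorouracil served as positive control. Three independent replicates were run, and IC50 values were reported.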

SMMC-7721 = experiment: Cytotoxicity against human SMMC7721 cells by MTT assay; assay type: functional, cell-based; summary of the method: as §1

| SMILES | IC50 (HeLa) | IC50 (SMMC-7721) |
| --- | --- | --- |
| C/C=C(\C)C(=O)O[C@@H]1[C@@H]2OC[C@]3(C)[C@H](OC(C)=O)C[C@H](OC(C)=O)[C@@](C)([C@@H]23)[C@H]2C[C@H](OC)O[C@H]3C[C@@H](C4=CCOC4=O)C(C)=C3[C@]12C [CHISONIMBOLININ A] | > 100 µM | > 100 µM |
| C/C=C(\C)C(=O)O[C@@H]1[C@@H]2OC[C@]3(C)[C@H](OC(C)=O)C[C@H](O)[C@@](C)([C@@H]23)[C@H]2C[C@H](O)O[C@H]3C[C@@H](C4=CCOC4=O)C(C)=C3[C@]12C [CHISONIMBOLININ D] | 32 µM | 50 µM |
| C/C=C(\C)C(=O)O[C@@H]1[C@@H]2OC[C@]3(C)[C@H](OC(C)=O)C[C@H](O)[C@@](C)([C@@H]23)[C@H]2C[C@H](OCC)O[C@H]3C[C@@H](C4=CCOC4=O)C(C)=C3[C@]12C [CHISONIMBOLININ E] | > 100 µM | > 100 µM |
| C/C=C(\C)C(=O)O[C@@H]1[C@@H]2OC[C@]3(C)[C@H](OC(C)=O)C[C@H](OC(C)=O)[C@@](C)([C@@H]23)[C@H]2CCO[C@H]3C[C@@H](C4=CCOC4=O)C(C)=C3[C@]12C [CHISONIMBOLININ G] | > 100 µM | > 100 µM |
| C/C=C(\C)C(=O)O[C@@H]1[C@@H]2OC[C@]3(C)[C@H](OC(C)=O)C[C@H](O)[C@@](C)([C@@H]23)[C@H]2CCO[C@H]3C[C@@H](C4=CCOC4=O)C(C)=C3[C@]12C [CHISONIMBOLININ F] | > 100 µM | > 100 µM |
| C/C=C(\C)C(=O)O[C@@H]1[C@@H]2OC[C@]3(C)[C@H](OC(=O)/C(C)=C/C)C[C@H](O)[C@@](C)([C@@H]23)[C@H]2C[C@H](OC)O[C@H]3C[C@@H](C4=CCOC4=O)C(C)=C3[C@]12C [CHISONIMBOLININ C] | 13 µM | 50 µM |
| C/C=C(\C)C(=O)O[C@@H]1[C@@H]2OC[C@]3(C)[C@H](OC(C)=O)C[C@H](O)[C@@](C)([C@@H]23)[C@H]2C[C@H](OC)O[C@H]3C[C@@H](C4=CCOC4=O)C(C)=C3[C@]12C [CHISONIMBOLININ B] | > 100 µM | 50 µM |
